From ChEMBL document CHEMBL1141447, “Nitrogen-containing verticillene diterpenoids from the Taiwanese soft coral Cespitularia taeniata” (2007)
≈ marks a conversion by molar mass, not a printed value. Calls of active or inactive are those of the source. No cut-off for these calls is given here.

Legend:
KB = assay: Cytotoxicity against human KB cells at 3.7 ug/ml after 48 hrs; assay type: functional, cell-based
Summary of the method: (§1)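 KB (human oral epidermoid carcinoma) or L1210 (mouse leukemia) cells were incubated at 37 °C for 48 h in medium with graded concentrations of compound, dissolved in 0.6% Me2SO. IC50 was read from a plot of log concentration against growth rate of the treated cells.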

Staphylococcus aureus = assay: Antimicrobial activity against Staphylococcus aureus 209P; assay type: functional, organism-based
L1210 = assay: Cytotoxicity against mouse L1210 cells at 5.1 ug/ml after 48 hrs; assay type: functional, cell-based; summary of the method: as §1
Micrococcus luteus = assay: Antimicrobial activity against Micrococcus luteus IFM2066; assay type: functional
Cryptococcus neoformans = assay: Antimicrobial activity against Cryptococcus neoformans IFM46914; assay type: functional
Trichophyton benhamiae [1] = assay: Antimicrobial activity against Trichophyton mentagrophytes; assay type: functional, Arthroderma benhamiae
Trichophyton benhamiae [2] = assay: Antimicrobial activity against Trichophyton mentagrophytes IFM45110; assay type: functional, Arthroderma benhamiae

| MIC (Micrococcus luteus) [µg/mL] | MIC (Cryptococcus neoformans) [µg/mL] | MIC (Trichophyton benhamiae [1]) [µg/mL] | MIC (Trichophyton benhamiae [2]) [µg/mL] | SMILES | Activity (KB) | Activity (Staphylococcus aureus) | Activity (L1210) |
| --- | --- | --- | --- | --- | --- | --- | --- |
|  |  |  |  | C=C1CC[C@@H]2CCC3=C([C@@H](C/C(C)=C/[C@@H](O)C1)N(C)C3=O)C2(C)C | inactive | inactive | inactive |
| 4.16 (≈ 9.55 µM) | 4.16 (≈ 9.55 µM) |  |  | C=C1CC[C@@H]2CC[C@@H]3C(=O)N(CCc4ccc(O)cc4)C(=C3C2(C)C)C/C(C)=C/[C@@H](O)C1 [CESPITULACTAM K] | Active | inactive | Active |
|  |  | 4.16 (≈ 11.6 µM) |  | C=C1CC[C@@H]2CCC3=C([C@@H](C/C(C)=C/[C@@H](OC(C)=O)C1)NC3=O)C2(C)C [CESPITULACTAM E] | inactive | inactive | inactive |
| 4.16 (≈ 13.2 µM) |  |  |  | C=C1CC[C@@H]2CCC3=C([C@@H](C/C(C)=C/[C@@H](O)C1)NC3=O)C2(C)C [CESPITULACTAM D] | inactive | inactive | inactive |
|  |  |  | 2.08 (≈ 5.79 µM) | C=C1CC[C@@H]2CCC3=C(C2(C)C)[C@@](O)(C/C(C)=C/[C@@H](O)C1)N(CC)C3=O [CESPITULACTAM G] | inactive | inactive | inactive |
| 4.16 (≈ 9.07 µM) | 4.16 (≈ 9.07 µM) | 4.16 (≈ 9.07 µM) |  | C=C1CC[C@@H]2CCC3=C([C@@H](C/C(C)=C/[C@@H](O)C1)N(CCc1c[nH]c4ccccc14)C3=O)C2(C)C [CESPITULACTAM J] | inactive | inactive | inactive |
|  | 4.16 (≈ 12.6 µM) |  |  | C=C1CC[C@@H]2CCC3C(=O)N/C(=C/C(C)CC(=O)C1)C3(O)C2(C)C (stereo partly drawn) | inactive | inactive | inactive |
|  |  |  |  | C=C1CC[C@@H]2CCC3=C(C2(C)C)[C@@](O)(C/C(C)=C/[C@@H](O)C1)NC3=O | inactive | inactive | inactive |
